# AF4-AF9 inh: inhibitors of AF4 peptide binding to AF9, primary screen, biochemical, AlphaScreen, biotin-AF4 peptide, FLAG-AF9, single point. Protein AF-9 (Homo sapiens), P42568. inhibition, % at 10 µM. 350,000 compounds, 0.47% hits. AID 651704, 2012;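 active means every replicate reaching a set inhibition limit, whatever the replicate mean, cut at about 25% in these data; inconclusive means mean inhibition reaches that limit but some replicates miss it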;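 further: 0% = plate neutral control median and 100% = total signal loss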
# Target sequence (P42568 whole entry, looked up): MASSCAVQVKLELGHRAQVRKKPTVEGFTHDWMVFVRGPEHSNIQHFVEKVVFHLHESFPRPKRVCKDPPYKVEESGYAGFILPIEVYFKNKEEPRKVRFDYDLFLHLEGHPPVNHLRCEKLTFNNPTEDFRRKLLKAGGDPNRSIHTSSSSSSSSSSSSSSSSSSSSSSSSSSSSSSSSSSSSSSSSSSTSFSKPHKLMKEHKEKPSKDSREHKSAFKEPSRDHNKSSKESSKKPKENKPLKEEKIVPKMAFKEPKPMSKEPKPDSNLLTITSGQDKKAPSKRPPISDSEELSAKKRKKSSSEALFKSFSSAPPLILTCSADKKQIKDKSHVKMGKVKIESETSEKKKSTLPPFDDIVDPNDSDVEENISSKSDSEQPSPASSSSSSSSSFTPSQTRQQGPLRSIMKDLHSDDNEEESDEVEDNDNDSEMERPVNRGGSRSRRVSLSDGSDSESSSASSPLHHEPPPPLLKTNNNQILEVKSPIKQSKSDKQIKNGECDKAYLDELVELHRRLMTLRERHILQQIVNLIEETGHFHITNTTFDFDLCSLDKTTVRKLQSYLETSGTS
# S100A4 inh HTS: inhibitors of S100A4-myosin IIA peptide binding, primary screen, biochemical, fluorescence polarization, TAMRA-MyoIIA peptide; Protein S100-A4 (Homo sapiens), P26447; inhibition, % at 10.7 µM; 360,000 compounds, 0.14% hits;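 active means mean inhibition of at least 70% across replicates, with every replicate also reaching that level; inconclusive means mean inhibition reaches 70% but some replicates fall short; inactive means mean inhibition below 70%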
# Target sequence (P26447 whole entry, looked up): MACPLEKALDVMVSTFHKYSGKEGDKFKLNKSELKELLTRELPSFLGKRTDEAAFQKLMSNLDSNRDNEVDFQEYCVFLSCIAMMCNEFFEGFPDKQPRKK
#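 Assay system: human S100A4 monomer with TAMRA-labelled myosin IIA peptide / Buffer or medium: Calcium-containing HEPES buffer, pH 7.2 / Reagent: TAMRA-labelled myosin IIA heavy-chain peptide probe, 5 nM / Compound: one dose per compound / Timing: polarization read 5 min after assay mix addition, stable 5–60 min / Benchmarks: neutral control DMSO, positive control TFP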
# DENV2 CPE rescue: inhibitors of DENV2 cytopathic effect, primary screen, cell-based, plate reader, single concentration; DENV2-infected cells, cytopathic effect rescue; CPE inhibition, % at 9.99 µM; 350,000 compounds, 1.7% hits; in the data active means CPE inhibition above about 20%, passing the limit was not always enough; inconclusive means no clear call, values can overlap the other calls; tested in BHK-21 cells;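 further: 0% = median of neutral control wells and 100% = median of positive control wells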
# CaV13 FRET inh: Disruptors of the CACNA1D IQ motif to Ca2+-dependent inactivation inhibitor domain association, primary screening, Förster resonance energy transfer in intact living …; HEK cells, CFP/YFP FRET ICDI-IQ, plate reader, 10 min; percent FRET-ratio fall versus neutral wells; inhibition, % at 12.3 µM; 340,000 compounds, 0.098% hits; AID 743397;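 active means mean replicate inhibition of at least 30% and at least 1% of replicates passing that level; inconclusive means only one of the two criteria is met; inactive means neither criterion is met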;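 further: 0% = median of the neutral control wells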
# SIRT5 block: SIRT5 desuccinylase inhibitors, primary screen, biochemical, fluorescence imaging, single point, set 5; Purified SirT5, succinyl-peptide AMC, trypsin-coupled fluorescence; inhibition, % at 15 µM; 330,000 compounds, 1.1% hits; in the data active means inhibition above about 15%; inconclusive means no clear call, values can overlap the other calls
# Starred values were filed as active, the others as inactive; ? = inconclusive; . = no result shown; + = active, no number. Compounds with a hit are over-represented: about 2.7% of the library has one in this group of screens.
SMILES,AF4-AF9 inh,S100A4 inh HTS,DENV2 CPE rescue,CaV13 FRET inh,SIRT5 block
O=S(=O)(c1ccccc1)N1C[C@@H]2[C@H](c3ccccc31)[C@@H](CO)N2Cc1ccc(F)cc1,2.4,2.1,-1.7,.,1.5
Cc1cc(N2CCN(Cc3nc(-c4ccc(Cl)cc4)oc3C)CC2)cc(C)n1,-11.7,-3.0,6.9,-4.4,-6.2
COc1cc(OC)cc(-c2c(-c3cccs3)c3cc(-c4ccc(N(C)C)nc4)ccc3n2C)c1,-21.8,0.0,33.6*,-5.4,.
COc1ccc(S(=O)(=O)N(C)C[C@@H]2Oc3ccc(N(C)C)cc3CC(=O)N([C@H](C)CO)C[C@@H]2C)cc1,2.8,3.9,22.8*,.,-1.1
COc1ccc(CN(C)C[C@H]2Oc3c(NC(=O)NC(C)C)cccc3C(=O)N([C@@H](C)CO)C[C@H]2C)cc1,-1.2,1.6,16.6,.,2.6
CC1CCc2c(sc(NC(=O)Cn3cnc([N+](=O)[O-])n3)c2C(N)=O)C1 (configuration not stated),-1.1,-3.7,3.4,-15.9,2.2
CCOC(=O)N1CC=C2C(C#N)=C(N)C(C#N)(C#N)[C@H](c3ccsc3)[C@H]2C1,.,.,.,-4.8,.
CC(=O)NC(c1cccc(F)c1)c1nc(-c2ccc(N(C)C)cc2)cs1 (configuration not stated),-2.1,7.3,26.4*,-3.6,2.3
N#Cc1cccc(C#N)c1N1CCC(C#N)CC1,-1.2,4.2,-10.5,-0.6,23.6*
CCOC(=O)N(C)C[C@H]1OCc2cnnn2CCCC(=O)N([C@H](C)CO)C[C@H]1C,-0.5,-1.9,-6.2,-3.2,3.9
COc1ccc(Br)cc1/C=N/NC(=O)C(c1ccncc1)N1CCOCC1 (configuration not stated),-22.2,-4.0,97.9*,-5.7,3.0
COCC(=O)N1C[C@H]2CON(C)[C@H]2C[C@H]1c1cccc(-c2ccccc2OC)c1,-1.4,-0.7,-9.5,-5.9,-3.1
C[C@H](CO)N1C[C@H](C)[C@@H](CN(C)C(=O)Nc2ccc(F)cc2)OCCCC[C@H](C)Oc2ccc(NC(=O)Nc3cccc4ccccc34)cc2C1=O,-2.1,-3.9,-1.2,.,4.5
CC=Cc1ccc2n(c1=O)C[C@H]1[C@H](CO)[C@@H](C(=O)N3CCc4ccccc4C3)N(C(=O)C3CCC3)[C@@H]21 (mixture of isomers),-0.2,-4.6,61.6*,.,-1.4
C[C@H]1CCCCO[C@H](CN(C)Cc2ccc(C(=O)O)cc2)[C@@H](C)CN([C@@H](C)CO)C(=O)c2cc(NC(=O)Nc3ccc(F)cc3)ccc2O1,0.0,9.8,9.5,.,-2.8
CN(C)CC#Cc1ccc([C@@H]2[C@H](CO)N3CCCCN(C(=O)Nc4cc(F)ccc4F)C[C@@H]23)cc1,9.6,-4.2,-14.0,.,-1.7
Cc1ccc(S(=O)(=O)N(C)C[C@H]2Oc3ccc(NS(=O)(=O)c4ccccc4)cc3CC(=O)N([C@H](C)CO)C[C@H]2C)cc1,-7.3,5.0,-11.0,.,1.0
C[C@H](CO)N1C[C@H](C)[C@H](CN(C)S(=O)(=O)c2ccc(Cl)cc2)Oc2c(NC(=O)NC3CCCCC3)cccc2C1=O,1.8,5.8,-19.3,.,7.1
Cc1oc(/N=C/c2ccc(F)cc2)c(C#N)c1C,-0.6,-11.9,-1.5,82.3*,.
Cc1ccccc1-c1ccc2c(c1)O[C@@H](CN(C)C(=O)Nc1ccc(F)cc1)[C@@H](C)CN([C@@H](C)CO)S2(=O)=O,0.7,-1.2,0.1,.,19.3*
C[C@@H]1CN([C@@H](C)CO)C(=O)Cc2cc(NC(=O)Nc3ccccc3)ccc2O[C@@H]1CN(C)Cc1ccccc1,3.5,9.3,2.2,.,1.7
CO[C@H]1CN(C)C(=O)c2cc(NC(=O)c3cc(C)on3)ccc2OC[C@@H](C)N(C(=O)C2CC2)C[C@@H]1C,-0.7,2.3,1.6,.,-1.9
Cc1c(OCC(=O)NCCCN2CCCC2=O)ccc2c3c(c(=O)oc12)CCC3,-2.6,+,4.1,-6.8,-0.9
Cc1nc(CCNC(=O)CC2C(=O)NCCN2CC(C)C)nc2c1CCC2 (configuration not stated),-0.2,-2.3,43.8*,-2.7,0.5
Cc1ccc(S(=O)(=O)Nc2ccc3c(c2)C(=O)N([C@@H](C)CO)C[C@@H](C)[C@@H](CN(C)C(=O)Nc2ccc(C(F)(F)F)cc2)OCCCC[C@H](C)O3)cc1,-5.5,-1.5,12.5,.,14.8
SMILES,AF4-AF9 inh,S100A4 inh HTS,DENV2 CPE rescue,CaV13 FRET inh,SIRT5 block
CC(C(=O)Nc1cccc(S(=O)(=O)N2CCOCC2)c1)N1CCN(C)CC1 (configuration not stated),-3.2,-12.0,15.6,-2.0,-1.2
COc1ccc(S(=O)(=O)N(C)C[C@H]2Oc3c(NC(=O)CCCCCC(=O)Nc4ccccc4N)cccc3C(=O)N([C@@H](C)CO)C[C@@H]2C)cc1,-1.9,-0.9,32.1*,.,10.3
CCS(=O)(=O)N1CCN(S(=O)(=O)c2ccc(Cl)s2)CC1,0.0,-3.6,.,-5.9,-7.1
O=C(NN=Cc1ccc(F)c(F)c1)c1ccc(NS(=O)(=O)c2cccs2)cc1,33.3*,23.0,4.4,-5.8,3.3
COc1ccc(C(=O)N2c3cc4c(cc3C(C)=CC2(C)C)OCO4)cc1,32.2*,8.9,.,-5.4,.
CCc1cc(Cn2nc(-c3ccccc3)cc2C(=O)NCc2cccc(C(F)(F)F)c2)on1,-1.8,-13.8,-3.7,-11.2,0.5
CCOC(=O)N1CCC(N2Cc3cccc(C(=O)Nc4ccc(N(CC)CC)cc4C)c3C2=O)CC1,42.7*,-2.0,-2.5,-6.1,2.1
